Experimental data of several laboratories.
Protocols differ between the studies behind these lines. pIC50: −log10 of the molar value.
Effect on: cell growth or viability

NCCOc1cc(NC(=O)c2cccc(C(=O)Nc3cc(OCCN)c4ccccc4n3)n2)nc2ccccc12
pIC50 (U2OS; ATP luminescence; 72 h): 6.15

CS(=O)(=O)c1nc(N)n(-c2ccc(C(=O)O)cc2)n1
pIC50 (RPE-1; MTT): 4.47

COc1cc(-c2ncn(/C=C\C(=O)OC(C)C)n2)cc(C(F)(F)F)c1
pIC50 (NB-4; 72 h): 6.77

COc1ccc(O)c(/C=N/c2nc(Oc3ccccc3)nn2-c2ccc(C(=O)O)cc2)c1
pIC50 (RPE-1; MTT): 4.48

N[C@@H](CC(=O)N1CCN(C(c2ccc(F)cc2)c2ccc(F)cc2)CC1)C(=O)N1Cc2ccccc2C1
pIC50 (NB-4; ATP luminescence; 48 h): 5.88

CSc1nc(NC(=S)NCCc2ccccc2)n(-c2ccc(C(=O)O)cc2)n1
pIC50 (RPE-1; MTT): 4.55

CCCCc1ccc2[nH]c(NC(=O)OC)nc2c1
pIC50 (SCC-9; CCK-8; 72 h): 7.11

CC(=O)c1ccc(O)cn1
pIC50 (Hepa-1c1c7; crystal violet; 48 h): < 4.00

Nc1nc(Oc2ccccc2)nn1-c1ccc(C(=O)O)cc1
pIC50 (RPE-1; MTT): 4.59

NCCOc1cc(C(=O)Nc2cc(OCCN3CCCC3)c3ccccc3n2)nc(C(=O)Nc2cc(OCCN3CCCC3)c3ccccc3n2)c1
pIC50 (U2OS; ATP luminescence; 72 h): 6.70

CSc1nc(/N=C/c2cccc(O)c2)n(-c2ccc(C(=O)O)cc2)n1
pIC50 (RPE-1; MTT): 4.46

O=C(Nc1cc(OCCN2CCCC2)c2ccccc2n1)c1cc(Cl)cc(C(=O)Nc2cc(OCCN3CCCC3)c3ccccc3n2)n1
pIC50 (U2OS; ATP luminescence; 72 h): 5.64

COc1cc(Nc2nccc(-c3cnn4nc(OC)ccc34)n2)cc(C(F)(F)F)c1
pIC50 (SK-N-SH; ATP luminescence): 6.01

C#CCOc1cc(C(=O)Nc2cc(OCCN)c3ccccc3n2)nc(C(=O)Nc2cc(OCCN)c3ccccc3n2)c1
pIC50 (U2OS; ATP luminescence; 72 h): 5.31

CC(=O)Oc1ccc2c(c1)C(C)=CC(C)(C)N2Cc1ccccc1
pIC50 (PLC5; MTT; 72 h): 4.74

Cc1ccc(O)c(/C=N/c2nc(Oc3ccccc3)nn2-c2ccc(C(=O)O)cc2)c1
pIC50 (RPE-1; MTT): 4.47

Cc1ccc(C(=O)Nc2ccc(Oc3cc4cnn(C)c4cc3-c3cn[nH]c3)c(F)c2)c(=O)n1-c1ccc(F)cc1
pIC50 (Hs746T; ATP luminescence): 7.47

COc1nc(OCc2cccc(-c3ccccc3)c2C)ccc1CNCCNC(C)=O
pIC50 (HCT-8; MTT): 5.41

CC(C)[C@H](N)C(=O)N1CCC[C@H]1B(O)O
pIC50 (HEL; ATP luminescence; 48 h): < 4.22

CN1c2ccccc2C(=O)N2[C@H](C(=O)Nc3ccc(C(=O)Nc4ccccc4N)cc3)Cc3c([nH]c4ccccc34)[C@@H]12
pIC50 (HEL): 6.18

COc1ccc(O)c(/C=N/c2nc(SC)nn2-c2ccc(C(=O)O)cc2)c1
pIC50 (RPE-1; MTT): 4.45

CN(C)CCCOc1cc(NC(=O)c2cc(Cl)cc(C(=O)Nc3cc(OCCCN(C)C)c4ccccc4n3)n2)nc2ccccc12
pIC50 (U2OS; ATP luminescence; 72 h): 5.74

CSc1nc(N)n(-c2ccc(C(=O)O)cc2)n1
pIC50 (RPE-1; MTT): 4.38

C#CCOc1cc(C(=O)Nc2cc(OCCCN)c3ccccc3n2)nc(C(=O)Nc2cc(OCCCN)c3ccccc3n2)c1
pIC50 (U2OS; ATP luminescence; 72 h): 5.64

CC[C@@H](C)[C@H](N)C(=O)N1Cc2ccccc2C1
pIC50 (SKM-1; ATP luminescence; 48 h): 6.74

CN(C)CCCOc1cc(NC(=O)c2cccc(C(=O)Nc3cc(OCCCN(C)C)c4ccccc4n3)n2)nc2ccccc12
pIC50 (U2OS; ATP luminescence; 72 h): 5.68

CC(C)C[C@H](NC(=O)[C@H](Cc1ccccc1)NC(=O)c1cnccn1)B(O)O
pIC50 (SK-N-SH; ATP luminescence): 8.10

NCCOc1cc(C(=O)Nc2cc(OCCN)c3ccccc3n2)nc(C(=O)Nc2cc(OCCN)c3ccccc3n2)c1
pIC50 (U2OS; ATP luminescence; 72 h): 4.77

Cc1cc(NC(=O)c2cccc3cc(-c4cccc5[nH]nc(N)c45)ccc23)ccc1F
pIC50 (mouse BMDM; CCK-8; 72 h): 7.03
